Assay [1] has as its system NCI-H1299. In words: Induction of ROS generation in human NCI-H1299 cells after 5 hrs by DCF-DA staining-based assay. Format: functional, cell-based. In a few lines:
(§1)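 H1299 cells incubated 5 h with increasing compound concentrations (0–100 µM). ROS read with the cell-permeable probe DCF-DA. Fluorescence of treated cells (Fi) ratioed to non-treated control (Fo).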

The subject of assay [2] is NCI-H1299. Nature of the assay: Induction of ROS generation in human NCI-H1299 cells at <= 100 uM after 5 hrs by DCF-DA staining-based assay. Format: functional.
The subject of assay [3] is NCI-H1299. Nature of the assay: Induction of ROS generation in human NCI-H1299 cells at 100 uM after 5 hrs by DCF-DA staining-based assay. In kind it is functional. An outline of the steps:
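Single-point screen at 100 µM in duplicate, 5 h incubation in H1299 cells. ROS detected by DCF-DA fluorescence, reported as fold over non-treated control (Fi/Fo).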

In assay [4] the target is Endoplasmic reticulum chaperone BiP (Homo sapiens) (UniProt P11021). In words: Induction of glucose-regulated protein 78 in HEK293 cells at 200 uM after 6 hrs by Western blotting method. In kind it is cell-based. An outline of the steps: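 GRP78 (BiP) induction, an ER stress marker, assessed by Western blot of HEK293 lysates after treatment at 200 µM.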
Endoplasmic reticulum chaperone BiP (Homo sapiens), sequence (P11021 whole entry): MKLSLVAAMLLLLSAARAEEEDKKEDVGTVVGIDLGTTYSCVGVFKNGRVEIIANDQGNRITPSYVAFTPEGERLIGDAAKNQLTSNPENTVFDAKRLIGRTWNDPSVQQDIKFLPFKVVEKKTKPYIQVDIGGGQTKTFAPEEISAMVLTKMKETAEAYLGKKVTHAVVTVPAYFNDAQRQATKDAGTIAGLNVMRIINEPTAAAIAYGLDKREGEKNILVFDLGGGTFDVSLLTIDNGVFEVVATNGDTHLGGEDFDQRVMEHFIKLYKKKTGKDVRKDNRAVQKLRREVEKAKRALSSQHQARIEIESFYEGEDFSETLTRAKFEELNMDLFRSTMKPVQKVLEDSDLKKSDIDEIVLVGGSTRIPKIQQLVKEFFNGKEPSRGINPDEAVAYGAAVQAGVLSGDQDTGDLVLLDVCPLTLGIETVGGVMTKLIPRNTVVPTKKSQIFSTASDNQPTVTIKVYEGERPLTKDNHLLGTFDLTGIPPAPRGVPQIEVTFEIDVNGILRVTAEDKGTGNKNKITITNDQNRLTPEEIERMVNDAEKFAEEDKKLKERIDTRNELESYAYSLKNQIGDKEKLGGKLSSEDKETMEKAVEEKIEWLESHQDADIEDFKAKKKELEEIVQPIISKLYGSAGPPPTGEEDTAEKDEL
Assay [5] relates to NCI-H1299. Nature of the assay: Cytotoxicity against human NCI-H1299 cells assessed as reduction in cell viability at 100 uM after 48 hrs by MTT assay. In kind it is functional, cell-based. An outline of the steps: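 H1299 cells treated at 100 µM for 48 h in duplicate. MTT viability expressed as treated versus non-treated control (Vi/Vo).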
(In general: Tetrazolium assays rely on reduction of a dye to a coloured formazan, in cell work by metabolically active cells.)

Assay [6] has as its system NCI-H1299. In words: Cytotoxicity against human NCI-H1299 cells assessed as reduction in cell viability after 48 hrs by MTT assay. As to conditions: for IC50: NCI-H1299, 48 h. Format: functional, cell-based. In a few lines: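 H1299 non-small cell lung carcinoma cells incubated with compound for 48 h. Viability by MTT relative to non-treated control (Vi/Vo). IC50 taken from dose–response.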

For assay [7], the target named is T1, AMP-activated protein kinase, AMPK (Homo sapiens) (UniProt P54646+O43741+P54619+Q9UGJ0+Q9Y478+Q13131+Q9UGI9). Nature of the assay: Activation of AMPK in HEK293 cells assessed as AMPK phosphorylation after 16 hrs by Western blotting method. Format: cell-based. In a few lines: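 HEK293 cells treated with increasing concentrations of compound for 16 h; cell lysates analysed by Western blot with antibodies to phosphorylated AMPK (also p53).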
A general note: In western blotting, separated proteins are transferred to a membrane and probed.

For assay [8], the system named is NCI-H1299. In words: Induction of ROS generation in human NCI-H1299 cells at <= 50 uM after 5 hrs by DCF-DA staining-based assay. In kind it is functional. In a few lines:
as §1

Assay [9] deals with T1, AMP-activated protein kinase, AMPK (Homo sapiens). Nature of the assay: Activation of AMPK in HEK293 cells assessed as p53 stabilization at 0.03 to 0.1 mM after 16 hrs by Western blotting method. Format: cell-based.
The subject of assay [10] is NCI-H1299. Nature of the assay: Induction of ROS generation in human NCI-H1299 cells at […] after 5 hrs by DCF-DA staining-based assay.
Assay [11] deals with NCI-H1299. In words: Cytotoxicity against human NCI-H1299 cells assessed as viability at 500 uM after 48 hrs by MTT assay. In kind it is functional. The following applies: NCI-H1299, 48 h, read-out: Activity. In a few lines: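 H1299 non-small cell lung carcinoma cells incubated with compound for 48 h; viability read by MTT assay and expressed as treated (Vi) relative to non-treated control (Vo).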

Results on 14 compounds are retold here after ChEMBL document CHEMBL3763011, “Carbohydrate-based inducers of cellular stress for targeting cancer cells” (Bioorg Med Chem Lett, 2016).

By IC50 is commonly meant the concentration at which inhibition is half-maximal.

The structures appear in SMILES notation. Active and inactive are the calls of the source. No cut-off for these calls is given here.

For `O[C@@H]1[C@@H](O)[C@H](Nc2cccc3ccccc23)OC[C@H]1O`, in the assay on NCI-H1299 [1], the Activity entry was “Dose-dependent effect”. The figures for the “fold change (FC)” value with NCI-H1299 [2] and with NCI-H1299 [3] were 2 and “>=2”, respectively. In addition, the outcome (in assay [4]; in the assay with NCI-H1299 [5]) was Active. Besides, the half-inhibitory concentration (IC50) in the assay with NCI-H1299 [6] came out at 75 µM.
With `O[C@@H]1[C@@H](O)[C@@H](O)CO[C@H]1Nc1ccccc1`, the outcome in the assay on NCI-H1299 [5] was Active.
For the compound `OO` [HYDROGEN PEROXIDE], in the assay on NCI-H1299 [6], the IC50 stood at 60 µM.
Consider `O=C[C@H](O)[C@@H](O)[C@H](O)CO`, for which the result in the assay with NCI-H1299 [6] was inactive.
For `OC[C@H]1OC(Nc2cccc3ccccc23)[C@H](O)[C@@H](O)[C@H]1O` (stereo partly specified), the “fold change (FC)” value in the assay with NCI-H1299 [3] is “>=2”.
Same read-out and setting: as for `CC(=O)N[C@H]1C(Nc2ccc3nccnc3c2)O[C@H](CO)[C@@H](O)[C@@H]1O` (stereo partly specified), the entry is “>=2”.
As for `O=c1oc2ccccc2cc1N[C@@H]1OC[C@H](O)[C@H](O)[C@H]1O`, the “fold change (FC)” value with NCI-H1299 [3] is given as “>=2”.
Turning to `CC(=O)OC1OC[C@@H](OC(C)=O)[C@H](OC(C)=O)[C@H]1OC(C)=O` (stereo partly specified), the outcome in the assay on NCI-H1299 [6] was inactive.
For the compound `C[C@@H]1OC(Nc2cccc3ccccc23)[C@H](O)[C@H](O)[C@H]1O` (stereo partly specified), in the assay with NCI-H1299 [3], the “fold change (FC)” value is “>=2”.
In the case of `CC(=O)O[C@@H]1[C@@H](OC(C)=O)[C@H](OC(C)=O)CO[C@H]1Nc1cccc2ccccc12`, the Activity entry in [7] is “Dose-dependent effect”. Also, in the assay on NCI-H1299 [8], the “fold change (FC)” value came to 1.5. In addition, the result in assay [4] and in assay [9] was Active. The IC50 with NCI-H1299 [6] is 30 µM.
In the case of `O[C@H]1[C@H](O)[C@@H](Nc2ccccc2)OC[C@H]1O`, in the assay on NCI-H1299 [3], the result was inactive. Also, in the assay with NCI-H1299 [5], the result was Active.
Take `OC[C@H]1OC(O)C[C@@H](O)[C@@H]1O` (stereo partly specified): the “fold change (FC)” value with NCI-H1299 [10] amounted to 1.5. Further, the Activity result in [7] is “Dose-dependent effect”. The viability at 500 µM in the assay with NCI-H1299 [11] came to 80%.
`O[C@H]1[C@H](O)[C@H](Nc2ccccc2)OC[C@H]1O`: in the assay on NCI-H1299 [3], the outcome was inactive. Moreover, the result in the assay with NCI-H1299 [5] was Active.
For `O[C@H]1[C@H](O)[C@@H](Nc2cccc3ccccc23)OC[C@H]1O`, in the assay on NCI-H1299 [1], the Activity result was “Dose-dependent effect”. In addition, the “fold change (FC)” value was 2 in the assay with NCI-H1299 [2] and “>=2” in the assay with NCI-H1299 [3]. For the same compound, in the assay with NCI-H1299 [5], the outcome was Active. In addition, the IC50 in the assay on NCI-H1299 [6] came out at 75 µM.
